The values that follow come from ChEMBL document CHEMBL4627282, “Synthesis of guggulsterone derivatives as potential anti-austerity agents against PANC-1 human pancreatic cancer cells” (Bioorg Med Chem Lett, 2020).

For experiment [1], the system named is PANC-1. Description: Anti-austerity activity against human PANC1 cells assessed as cell killing incubated in nutrient deprived medium. The experiment is classed as functional. The gist of the method:
(§1)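 PANC-1 cells were exposed to a concentration series in nutrient-deprived medium (NDM; no glucose, amino acids or serum) and, in parallel, in complete DMEM. Survival was plotted against log concentration, and PC50, the concentration preferentially cytotoxic under starvation, was read from the curve.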

Experiment [2] has as its system PANC-1. In words: Cytotoxicity against human PANC1 cells incubated in normal DMEM medium. The experiment is classed as cell-based. The procedure, abridged: as §1
For experiment [3], the system named is PANC-1. In words: Induction of cell death in human PANC1 cells assessed as swelling of cells at 5 uM incubated in nutrient deprived medium measured every 10 mins for 12 hrs by live cell imaging analysis. The experiment is classed as functional, cell-based.
Experiment [4] has as its system PANC-1. In words: Selectivity index, ratio of IC50 for human PANC1 cells incubated in normal DMEM medium to PC50 for human PANC1 cells incubated in nutrient-deprived medium.
For experiment [5], the system named is PANC-1. Description: Inhibition of colony formation in human PANC1 cells incubated for 10 days in DMEM by crystal violet staining based assay.
For experiment [6], the system named is PANC-1. Description: Induction of cell death in human PANC1 cells assessed as leakage of cytoplasmic content at 5 uM incubated in nutrient deprived medium measured every 10 mins for 12 hrs by live cell imaging analysis. In kind it is functional, cell-based.
The test system of experiment [7] is PANC-1. Description: Induction of cell death in human PANC1 cells assessed as cell shrinkage at 5 uM incubated in nutrient deprived medium measured every 10 mins for 12 hrs by live cell imaging analysis. The experiment is classed as functional, cell-based.
Experiment [8] relates to PANC-1. Description: Induction of cell death in human PANC1 cells assessed as rounded cell morphology at 5 uM incubated for 24 hrs in nutrient deprived medium by ethidium bromide and acridine orange dye based phase contrast microscopy. In kind it is functional. The gist of the method: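 PANC-1 cells treated in NDM for 24 h, then double-stained with ethidium bromide and acridine orange. They were imaged in fluorescence (green for live, red for dead or dying) and phase-contrast modes on a digital microscope, and morphology was judged against untreated controls.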

Experiment [9] has as its system PANC-1. Description: Inhibition of cell migration in human PANC1 cells at 5 uM incubated in nutrient deprived medium measured every 10 mins for 24 hrs by live cell imaging analysis. In kind it is functional, cell-based.
Experiment [10] has as its system PANC-1. In words: Inhibition of colony formation in human PANC1 cells at 50 uM incubated for 10 days in nutrient deprived medium by crystal violet staining based assay. In kind it is functional, cell-based.
Experiment [11] relates to PANC-1. In words: Induction of cell death in human PANC1 cells assessed as cell shrinkage at 3 uM incubated in nutrient deprived medium measured every 10 mins […] by live cell imaging analysis. The experiment is classed as functional, cell-based. The gist of the method: (§2)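 Cells were treated in NDM in a stage-top incubator at 37 °C under 5% CO2. Phase-contrast images were captured every 10 min for 24 h on a digital imaging system with a 10× objective. Cell mobility, shrinkage, swelling and leakage of cytoplasm were scored from the time-lapse record.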

In experiment [12] the test system is PANC-1. Description: Induction of cell death in human PANC1 cells assessed as leakage of cytoplasmic content at 3 uM incubated in nutrient deprived medium measured every 10 mins for […] by live cell imaging analysis. In kind it is functional, cell-based. The procedure, abridged:
as §2

For experiment [13], the system named is PANC-1. Description: Induction of cell death in human PANC1 cells assessed as swelling of cells at 3 uM incubated in nutrient deprived medium measured every 10 mins for […] by live cell imaging analysis. The experiment is classed as functional, cell-based. The gist of the method:
as §2

Experiment [14] has as its system PANC-1. Description: Inhibition of cell migration in human PANC1 cells at 3 uM incubated in nutrient deprived medium measured every 10 mins for 24 hrs by live cell imaging analysis. The experiment is classed as functional, cell-based. The procedure, abridged:
as §2

Experiment [15] has as its system PANC-1. Description: Inhibition of colony formation in human PANC1 cells at 1.25 uM incubated for 10 days in DMEM by crystal violet staining based assay. The note with it: PANC-1, 240 h.
Experiment [16] relates to PANC-1. Description: Induction of cell death in human PANC1 cells assessed as rounded cell morphology at 3 uM incubated for 24 hrs in nutrient deprived medium by ethidium bromide and acridine orange dye based phase contrast microscopy. The experiment is classed as functional. The procedure, abridged: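 PANC-1 cells were held in NDM for 24 h with compound, alongside untreated controls, then double-stained with acridine orange and ethidium bromide. Imaging was in fluorescence (green AO marks live cells, red EB marks dead or dying cells) and in phase-contrast mode to assess morphology.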

pIC50: −log10 of the molar value. Activity calls are given as the source filed them. The rule behind the calls is not given here.

What is called pIC50 is the IC50 on a negative log10 scale, so that one unit is a factor of ten. For `CC[C@H]1C(=O)C[C@H]2[C@@H]3CC[C@H]4CC(=O)CC[C@]4(C)[C@H]3CC[C@]12C`, the PC50 in experiment [1] is 18 µM. Besides, the pIC50 in [2] is under 4.00.

Consider `CCC/C=C1/C(=O)C[C@H]2[C@@H]3CCC4=CC(=O)CC[C@]4(C)[C@H]3CC[C@]12C`, for which, in [1], the PC50 came to 14 µM. The negative logarithm of the IC50 (pIC50) in experiment [2] was under 4.00.

As usually defined, the inhibition is the relative decrease from the control value, in per cent. For the molecule `CC=C1CC[C@H]2[C@@H]3CCC4=CC(=O)CC[C@]4(C)[C@H]3CC[C@]12C` (mixture of isomers), the result in [3], in experiment [6], in [7] and in [8] was Active. For the same molecule, the Activity entry in experiment [1] was “Dose-dependent effect”. The Ratio in experiment [4] was 34. Also, the inhibition result in [5] is “Dose-dependent effect”. Besides, the inhibition entry in experiment [9] and in experiment [10] was “Active” throughout. For the same molecule, the pIC50 in [2] is under 4.00.

Regarding `C/C=C1\C(=O)C[C@H]2[C@@H]3CCC4=CC(=O)CC[C@]4(C)[C@H]3CC[C@]12C` [GUGGULSTERONE], the PC50 in experiment [1] stood at 37 µM. Moreover, the pIC50 in experiment [2] is 4.38.

`CC/C=C1/C(=O)C[C@H]2[C@@H]3CCC4=CC(=O)CC[C@]4(C)[C@H]3CC[C@]12C`: the PC50 in experiment [1] stood at 50 µM. This molecule gave a pIC50 in [2] of under 4.00.

As to `COc1cc(C[C@H]2C(=O)OC[C@@H]2Cc2ccc(OC)c(OC)c2)ccc1O` [ARCTIGENIN], in experiment [1], the PC50 came out at 0.8 µM.

Regarding `C=C1C(=O)C[C@H]2[C@@H]3CCC4=CC(=O)CC[C@]4(C)[C@H]3CC[C@]12C`, the result in [11], in [12], in [13] and in experiment [16] was Active. The Activity result in experiment [1] was “Dose-dependent effect”. Moreover, the PC50 in experiment [1] came out at 1.6 µM. For the same molecule, the inhibition entry in experiment [14] was “Active”. In addition, the Ratio in [4] worked out at 6.5. For the same molecule, the inhibition entry in [5] was “Dose-dependent effect”. The molecule also yielded an inhibition at 1.25 µM in experiment [15] of 100%. This molecule showed a pIC50 in experiment [2] of 4.96.

Regarding `C/C=C1/C(=O)C[C@H]2[C@@H]3CC[C@H]4CC(=O)CC[C@]4(C)[C@H]3CC[C@]12C`, in experiment [1], the PC50 is over 100 µM. In addition, in [2], the pIC50 was under 4.00.

`COCCC/C=C1/C(=O)C[C@H]2[C@@H]3CCC4=CC(=O)CC[C@]4(C)[C@H]3CC[C@]12C`: in [1], the PC50 came out at 52 µM. The molecule further gave a pIC50 in experiment [2] of under 4.00.

For the molecule `CCC/C=C1\C(=O)C[C@H]2[C@@H]3CCC4=CC(=O)CC[C@]4(C)[C@H]3CC[C@]12C`, the PC50 in [1] was found to be 18 µM. In addition, the pIC50 in experiment [2] is under 4.00.

Turning to `CC/C=C1\C(=O)C[C@H]2[C@@H]3CCC4=CC(=O)CC[C@]4(C)[C@H]3CC[C@]12C`, the PC50 in experiment [1] is 17 µM. The molecule further gave a pIC50 in [2] of under 4.00.

Take `C/C=C1/C(=O)C[C@H]2[C@@H]3CCC4=CC(=O)CC[C@]4(C)[C@H]3CC[C@]12C` [E-GUGGULSTERONE]: the PC50 in experiment [1] was determined as 42 µM. For the same molecule, in experiment [2], the negative logarithm of the IC50 (pIC50) is under 4.00.
